Measurements as given in ChEMBL document CHEMBL1127600, “Mercaptoacyl amino acid inhibitors of atriopeptidase. 1. Structure-activity relationship studies of methionine and S-alkylcysteine derivatives” (J Med Chem, 1994).

What was measured:
Rattus norvegicus [1] = test: In vivo potentiation of ANF Induced Hypotension in rat was determined by giving peroral dose of 10 mg/kg; format: functional; settings: route oral
Rattus norvegicus [2] = test: Tested for in vivo Antihypertensive activity in DOCA rat by giving subcutaneous dose of 30 mg/kg; format: functional
Summary of the method: (§1)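 Male Sprague-Dawley rats (100–150 g) had DOCA-Na hypertension induced and were used 17–21 days later if mean BP was >150 mmHg. Rats were not fasted. Mean BP was recorded after 90-min equilibration. Dosing was sc in TRIS buffer (2 mL/kg) or po in 0.4% aqueous methylcellulose (4 mL/kg). The maximum BP fall over 4 h versus vehicle controls was taken, averaged over four or more animals.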

Rattus norvegicus [3] = test: In vivo potentiation of ANF Induced Hypotension in rat was determined by giving peroral dose of 3 mg/kg; format: functional; settings: route oral
Neprilysin [4] = molecular target: T1, Neprilysin (Oryctolagus cuniculus, UniProt P08049); test: Ttested for its inhibitory activity against neutral endopeptidase (NEP)
T1 sequence (P08049 whole entry): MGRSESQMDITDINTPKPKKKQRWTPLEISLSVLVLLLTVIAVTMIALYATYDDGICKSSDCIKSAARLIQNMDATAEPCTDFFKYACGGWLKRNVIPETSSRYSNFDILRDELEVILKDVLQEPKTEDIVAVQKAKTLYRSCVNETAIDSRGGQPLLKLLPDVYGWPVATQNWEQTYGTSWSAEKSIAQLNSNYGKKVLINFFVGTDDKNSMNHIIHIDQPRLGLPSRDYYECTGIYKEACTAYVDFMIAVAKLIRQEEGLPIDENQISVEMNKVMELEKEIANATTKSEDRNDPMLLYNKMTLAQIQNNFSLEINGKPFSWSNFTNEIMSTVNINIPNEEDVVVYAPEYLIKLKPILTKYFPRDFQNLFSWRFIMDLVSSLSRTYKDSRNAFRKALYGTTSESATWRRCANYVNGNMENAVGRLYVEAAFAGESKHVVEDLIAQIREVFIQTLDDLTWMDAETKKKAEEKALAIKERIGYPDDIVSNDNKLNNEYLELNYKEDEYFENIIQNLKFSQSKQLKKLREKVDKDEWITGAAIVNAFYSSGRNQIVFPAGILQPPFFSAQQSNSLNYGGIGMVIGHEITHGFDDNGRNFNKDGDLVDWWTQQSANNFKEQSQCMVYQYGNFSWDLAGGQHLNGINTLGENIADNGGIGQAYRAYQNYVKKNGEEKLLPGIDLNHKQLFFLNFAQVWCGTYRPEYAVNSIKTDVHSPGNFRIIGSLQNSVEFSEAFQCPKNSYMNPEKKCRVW
Summary of the method: (§2)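 Purified rabbit kidney NEP (EC 24.11) was the enzyme source, with [³H]Leu-enkephalin as the substrate.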

Rattus norvegicus [5] = test: In vivo potentiation of ANF induced hypotension in rat, following subcutaneous dose of 30 mg/kg; format: functional
Summary of the method: (§3)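 Conscious male SHR (270–300 g) had caudal artery and jugular vein cannulae placed under ether. After at least 90 min of stabilization, ANF 103-125 or 99-126 was given as an iv bolus at a submaximal dose. 60–90 min later, drug or vehicle (0.2% aqueous methylcellulose with 20% Tris-HCl) was given sc. ANF was repeated 15 min after dosing, and the response was compared with vehicle controls. Values are means of four or more animals.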

Rattus norvegicus [6] = test: Tested for in vivo Antihypertensive activity in DOCA rat by giving peroral dose of 3 mg/kg; format: functional; settings: route oral
Summary of the method: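 Male Sprague-Dawley rats (100–150 g at preparation) made DOCA-Na hypertensive, used 17–21 days after induction if mean BP >150 mmHg, nonfasted. Drug given orally as solution or suspension in 0.4% aqueous methylcellulose (4 mL/kg). Mean BP recorded after 90-min equilibration. Value is maximum BP fall over 4 h versus vehicle-treated controls, averaged over four or more animals.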

Neprilysin [7] = molecular target: T1, Neprilysin; test: In vitro inhibitory activity against neutral endopeptidase (NEP); summary of the method: as §2
[8] = molecular target: T2, Angiotensin-converting enzyme (Oryctolagus cuniculus, UniProt P12822); test: Tested in vitro for its inhibitory activity against angiotensin converting enzyme
T2 sequence (P12822 whole entry): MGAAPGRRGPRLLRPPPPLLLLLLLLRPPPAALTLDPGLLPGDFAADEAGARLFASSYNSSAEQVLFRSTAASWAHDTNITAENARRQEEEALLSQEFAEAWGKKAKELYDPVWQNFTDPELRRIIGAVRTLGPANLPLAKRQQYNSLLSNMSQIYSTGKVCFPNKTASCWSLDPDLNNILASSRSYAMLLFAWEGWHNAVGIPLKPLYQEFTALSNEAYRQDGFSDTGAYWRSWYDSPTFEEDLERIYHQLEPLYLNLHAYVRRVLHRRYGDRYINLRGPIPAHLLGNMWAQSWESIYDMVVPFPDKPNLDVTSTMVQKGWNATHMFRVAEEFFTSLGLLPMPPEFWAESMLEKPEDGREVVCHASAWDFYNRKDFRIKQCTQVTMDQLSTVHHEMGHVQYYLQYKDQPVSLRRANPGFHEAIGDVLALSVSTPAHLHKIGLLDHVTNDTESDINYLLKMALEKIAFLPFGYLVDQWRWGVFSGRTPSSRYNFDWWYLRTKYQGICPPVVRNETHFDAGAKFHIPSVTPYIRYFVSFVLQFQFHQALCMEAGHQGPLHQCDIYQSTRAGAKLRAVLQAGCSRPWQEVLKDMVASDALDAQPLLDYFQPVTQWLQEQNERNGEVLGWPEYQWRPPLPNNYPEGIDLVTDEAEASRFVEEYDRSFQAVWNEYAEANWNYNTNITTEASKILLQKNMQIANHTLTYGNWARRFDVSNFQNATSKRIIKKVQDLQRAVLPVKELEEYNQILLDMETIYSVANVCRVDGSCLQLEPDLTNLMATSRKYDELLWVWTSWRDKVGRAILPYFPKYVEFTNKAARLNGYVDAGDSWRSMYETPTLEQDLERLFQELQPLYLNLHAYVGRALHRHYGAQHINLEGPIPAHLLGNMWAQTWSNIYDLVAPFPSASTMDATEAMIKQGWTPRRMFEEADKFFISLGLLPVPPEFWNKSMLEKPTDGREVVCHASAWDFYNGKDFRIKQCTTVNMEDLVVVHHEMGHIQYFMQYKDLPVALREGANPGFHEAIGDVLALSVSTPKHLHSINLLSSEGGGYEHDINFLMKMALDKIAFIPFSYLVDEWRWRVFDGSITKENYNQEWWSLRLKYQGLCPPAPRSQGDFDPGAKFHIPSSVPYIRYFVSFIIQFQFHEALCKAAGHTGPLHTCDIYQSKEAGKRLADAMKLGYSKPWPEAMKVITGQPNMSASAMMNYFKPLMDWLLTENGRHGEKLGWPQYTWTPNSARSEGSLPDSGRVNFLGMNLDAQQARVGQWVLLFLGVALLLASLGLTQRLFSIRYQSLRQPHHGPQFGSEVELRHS

Rattus norvegicus [9] = test: Tested for in vivo Antihypertensive activity in DOCA rat by giving subcutaneous dose of 10 mg/kg; format: functional; summary of the method: as §1
Rattus norvegicus [10] = test: In vivo potentiation of ANF Induced Hypotension in rat was determined by giving subcutaneous dose of 90 mg/kg ANF; format: functional
Rattus norvegicus [11] = test: Tested for in vivo Antihypertensive activity in DOCA rat by giving peroral dose of 3 mg/Kg; format: functional; summary of the method: as §1
Rattus norvegicus [12] = test: In vivo potentiation of ANF Induced Hypotension in rat was determined by giving subcutaneous dose of 10 mg/kg; format: functional; summary of the method: as §3
Rattus norvegicus [13] = test: Tested for in vivo Antihypertensive activity in DOCA rat by giving subcutaneous dose of 3 mg/kg; format: functional; summary of the method: as §1
Rattus norvegicus [14] = test: Tested for in vivo Antihypertensive activity in DOCA rat by giving peroral dose of 30 mg/kg; format: functional; settings: route oral; summary of the method: as §1
Rattus norvegicus [15] = test: Tested for in vivo Antihypertensive activity in DOCA rat by giving peroral dose of 10 mg/kg; format: functional; settings: route oral; summary of the method: as §1
Rattus norvegicus [16] = test: Tested for in vivo Antihypertensive activity in DOCA rat by giving peroral dose of 1 mg/kg; format: functional; settings: route oral; summary of the method: as §1
Rattus norvegicus [17] = test: Tested for in vivo Antihypertensive activity in DOCA rat by giving peroral dose of 1 mg/Kg; format: functional; summary of the method: as §1
Rattus norvegicus [18] = test: Tested for in vivo Antihypertensive activity in DOCA rat by giving subcutaneous dose of 1 mg/kg; format: functional; summary of the method: as §1
Rattus norvegicus [19] = test: Ttested for in vivo Antihypertensive activity in DOCA rat by giving subcutaneous dose of 0.1 mg/kg; format: functional; summary of the method: as §1

Compound	Delta blood pressure (Rattus norvegicus [2]) [mmHg]	Delta blood pressure (Rattus norvegicus [5]) [mmHg]	IC50 (Neprilysin [7]) [nM]	IC50 [8] [nM]	other results
CSCC[C@@H](NC(=O)[C@H](CSC(=O)c1ccccc1)Cc1ccccc1)C(N)=O	0	–	–	–	Delta blood pressure (Rattus norvegicus [1]): 52 mmHg; Delta blood pressure (Rattus norvegicus [3]): 19 mmHg
Cc1ccc(CSC[C@@H](NC(=O)[C@@H](CS)Cc2ccccc2)C(=O)O)cc1C	–	23	–	–	IC50 (Neprilysin [4]): 370 nM
CSCC[C@@H](NC(=O)[C@H](CS)CCc1ccccc1)C(=O)O	–	–	> 300	> 1000	Delta blood pressure (Rattus norvegicus [6]): 6 mmHg
O=C(N[C@H](CSCc1ccccc1)C(=O)O)[C@H](CS)Cc1ccccc1	55	–	32	> 1000	Delta blood pressure (Rattus norvegicus [9]): 21 mmHg; Delta blood pressure (Rattus norvegicus [10]): 45 mmHg
CSCC[C@@H](NC(=O)[C@@H](CSC(C)=O)Cc1ccccc1)C(N)=O	–	23	–	–	Delta blood pressure (Rattus norvegicus [11]): 39 mmHg
CC(=O)SC[C@@H](Cc1ccccc1)C(=O)N[C@H](CSCc1ccc(C)cc1)C(=O)O	48	–	–	–	Delta blood pressure (Rattus norvegicus [12]): 42 mmHg
CSCC[C@@H](NC(=O)C(CSC(C)=O)Cc1ccccc1)C(=O)N1CCCCC1 (stereo partly specified)	–	38	–	–	Delta blood pressure (Rattus norvegicus [9]): 32 mmHg; Delta blood pressure (Rattus norvegicus [13]): 3 mmHg
COc1ccc(CSC[C@@H](NC(=O)[C@H](CS)Cc2ccccc2)C(=O)O)cc1	–	23	–	–	IC50 (Neprilysin [4]): 17 nM; Delta blood pressure (Rattus norvegicus [14]): 0 mmHg
C[C@H](CS)C(=O)N[C@H](CSCc1ccccc1)C(=O)O	0	19	46	58	–
Cc1ccc(CSC[C@@H](NC(=O)[C@H](CS)Cc2ccccc2)C(N)=O)cc1	–	17	> 300	–	Delta blood pressure (Rattus norvegicus [15]): 46 mmHg; Delta blood pressure (Rattus norvegicus [13]): 17 mmHg
CCOC(=O)[C@@H](CCSC)NC(=O)[C@@H](CSC(C)=O)Cc1ccccc1C	–	36	> 300	250	Delta blood pressure (Rattus norvegicus [15]): 70 mmHg; Delta blood pressure (Rattus norvegicus [11]): 48 mmHg; Delta blood pressure (Rattus norvegicus [16]): 27 mmHg
CSCC[C@@H](NC(=O)[C@@H](CS)Cc1ccccc1C)C(=O)O	–	–	7	100	Delta blood pressure (Rattus norvegicus [17]): 24 mmHg; Delta blood pressure (Rattus norvegicus [13]): 43 mmHg
CC(=O)SC[C@H](Cc1ccccc1)C(=O)N[C@H](CSCc1ccc(C)cc1)C(=O)O	–	–	–	–	Delta blood pressure (Rattus norvegicus [1]): 20 mmHg
Cc1ccc(CSC[C@@H](NC(=O)[C@H](CS)Cc2ccccc2)C(=O)O)cc1	33	48	20	1200	Delta blood pressure (Rattus norvegicus [14]): 28 mmHg
Cc1ccc(CSC[C@@H](NC(=O)[C@@H](CS)Cc2cccc3ccccc23)C(=O)O)cc1	–	0	2	> 1000	Delta blood pressure (Rattus norvegicus [15]): 8 mmHg; Delta blood pressure (Rattus norvegicus [18]): 47 mmHg; Delta blood pressure (Rattus norvegicus [14]): 33 mmHg; Delta blood pressure (Rattus norvegicus [13]): 26 mmHg
CCSC[C@@H](NC(=O)[C@@H](CS)Cc1ccccc1)C(=O)O	–	19	2.4	28	Delta blood pressure (Rattus norvegicus [15]): 61 mmHg; Delta blood pressure (Rattus norvegicus [18]): 22 mmHg; Delta blood pressure (Rattus norvegicus [19]): 21 mmHg
O=C(N[C@H](CSCc1ccccc1)C(=O)O)[C@@H](CS)Cc1ccccc1	30	–	9	24	Delta blood pressure (Rattus norvegicus [9]): 17 mmHg; Delta blood pressure (Rattus norvegicus [5]; 30 mg/kg): 35 mmHg
CSCC[C@@H](NC(=O)C(CS)Cc1ccccc1)C(=O)O (stereo partly specified)	42	25	4	120	Delta blood pressure (Rattus norvegicus [14]): 18 mmHg
CC(=O)SC[C@H](Cc1ccccc1)C(=O)N[C@H](CSCc1ccc(C)cc1)C(N)=O	–	–	–	–	Delta blood pressure (Rattus norvegicus [15]): 0 mmHg; Delta blood pressure (Rattus norvegicus [12]): 0 mmHg
Cc1ccc(CSC[C@@H](NC(=O)[C@@H](CS)Cc2ccccc2)C(=O)O)cc1	17	48	11	19	–
